In brackets after ≈: the same amount, converted by molar mass.
How the values were obtained:
KB [1] = assay: Growth inhibition of human KB cells at 5 to 6 ug/mL after 72 hrs by neutral red staining; type: functional
KB [2] = assay: Cytotoxicity against human KB cells after 72 hrs by neutral red staining; type: functional; conditions: read-out: ED50 (the source's name)
Outline: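 Human nasopharyngeal carcinoma KB cells exposed in triplicate to five concentrations (50 to 0.01 µg/mL) of pure compound, or none, for 72 h at 37 °C. Living cells stained with neutral red and optical density read at 540 nm. ED50 is the concentration inhibiting cell growth to 50% of control.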

SMILES | Inhibition (KB [1]) [%] | EC50 (KB [2]) [µg/mL]
CC(C)CC(=O)c1c(O)c2c(c3c(-c4ccccc4)cc(=O)oc13)O[C@H](C(C)(C)O)C2 | 50 | 9 (≈ 21.3 µM)
CCCC(=O)c1c(O)c2c(c3c(-c4ccccc4)cc(=O)oc13)O[C@H](C(C)(C)O)C2 | 50 | –
CCCC(=O)c1c2c(c3oc(=O)cc(-c4ccccc4)c3c1O)C[C@@H](C(C)(C)O)O2 | – | 6 (≈ 14.7 µM)
CCC(C)C(=O)c1c2c(c3oc(=O)cc(-c4ccccc4)c3c1O)C[C@@H](C(C)(C)O)O2 (stereo not given in full) | – | 5 (≈ 11.8 µM)
C=C(C)[C@@H]1Cc2c(c(C(=O)CC(C)C)c(O)c3c(-c4ccccc4)cc(=O)oc23)O1 | – | 40 (≈ 98.9 µM)
CCC(C)C(=O)c1c(O)c2c(c3c(-c4ccccc4)cc(=O)oc13)O[C@H](C(C)(C)O)C2 (stereo not given in full) | 50 | 15 (≈ 35.5 µM)
CC(C)CC(=O)c1c2c(c3oc(=O)cc(-c4ccccc4)c3c1O)C[C@@H](C(C)(C)O)O2 [CYCLOMAMMEISIN] | – | 6 (≈ 14.2 µM)
COc1cccc2c1C(=O)c1c(O)c3c(c(O)c1C2=O)C[C@@](O)(C(=O)CO)C[C@@H]3O[C@H]1C[C@H](N)[C@H](O)[C@H](C)O1 [DOXORUBICIN] | – | 0.058 (≈ 0.107 µM)

From ChEMBL document CHEMBL1150829, “Novel cytotoxic 4-phenylfuranocoumarins from Calophyllum dispar” (2001)
